Experimental data: ChEMBL document CHEMBL3244170, “Synthesis and biological evaluation of 9,11-azo-13-oxa-15-hydroxyprostanoic acid, a potent inhibitor of platelet aggregation” (J Med Chem, 1979)
Active and inactive are the calls of the source. No cut-off for these calls is given here.

Legend:
Platelet [1] = experiment: Effect on arachidonic acid metabolism in washed human platelet assessed as HETE level at 10^-4 M by GC-MS analysis (reference value: 23 nmol); assay type: functional
Platelet [2] = experiment: Inhibition of 8.2 x 10^-4 M arachidonic acid-induced platelet aggregation in human platelet rich plasma at 10^-4 M incubated for 1.5 mins at 37.5 degC; assay type: functional
Procedure, shortened: (§1)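 Human platelet-rich plasma incubated with test agent for 1.5 min at 37.5 °C, then aggregating agent added. Aggregation followed for 5 min turbidimetrically in a dual-channel aggregometer. Baseline (0%) was set with PRP. Full scale (100%) was set at the optical density of plasma treated with the aggregating agent alone. Agents were also checked for agonist activity at 10^-4 and 10^-6 M.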

Platelet [3] = experiment: Inhibition of 2 x 10^-6 M ADP-induced platelet aggregation in human platelet rich plasma at 10^-4 M incubated for 1.5 mins at 37.5 degC; assay type: functional; procedure, shortened: as §1
Platelet [4] = experiment: Inhibition of 2 x 10^-6 M ADP-induced platelet aggregation in human platelet rich plasma at 10^-4 to 10^-6 M incubated for 1.5 mins at 37.5 degC; assay type: functional; procedure, shortened: as §1
Platelet [5] = experiment: Inhibition of 8.5 x 10^-7 M 9,11 methanoepoxy-PGH2-induced platelet aggregation in human platelet rich plasma incubated for 1.5 mins at 37.5 degC; assay type: functional; details: 0.025 h
Platelet [6] = experiment: Induction of 9.5 x 10^-7 M 9,11 methanoepoxy-PGH2-induced platelet aggregation in human platelet rich plasma at 10^-4 to 10^-6 M incubated for 1.5 mins at 37.5 degC
Platelet [7] = experiment: Inhibition of 9.5 x 10^-7 M 9,11 methanoepoxy-PGH2-induced platelet aggregation in human platelet rich plasma at 10^-4 M incubated for 1.5 mins at 37.5 degC; assay type: functional; procedure, shortened: as §1
Platelet [8] = experiment: Inhibition of TxA2-induced platelet aggregation in aspirinated human platelet at 10^-4 M incubated for 1.5 mins at 37.5 degC cells preincubated with PGH2 for 15 secs; assay type: functional, cell-based
Procedure, shortened: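 TxA2 was generated by stirring human platelet microsomes (0.1 mL, 1.9 mg protein/mL) with PGH2 at 37.5 °C for 15 s. The methods give PGH2 as 10^-4 M; the legend gives it as 1.4 nmol. Aspirinated PRP (0.9 mL), preincubated 1.5 min with inhibitor, was then added. Aggregation was monitored for 5 min. Boiled microsomes served as control.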

Platelet [9] = experiment: Inhibition of 8.3 x 10^-4 M arachidonic acid-induced platelet aggregation in human platelet rich plasma incubated for 1.5 mins at 37.5 degC; assay type: functional; details: 0.025 h
Thromboxane-A synthase = target: T1, Thromboxane-A synthase (Homo sapiens, UniProt P24557); experiment: Inhibition of thromboxane synthetase in intact human platelet microsomes assessed as inhibition of [1-14C]PGH2 to [1-14C]TxA2
T1 sequence (P24557 whole entry): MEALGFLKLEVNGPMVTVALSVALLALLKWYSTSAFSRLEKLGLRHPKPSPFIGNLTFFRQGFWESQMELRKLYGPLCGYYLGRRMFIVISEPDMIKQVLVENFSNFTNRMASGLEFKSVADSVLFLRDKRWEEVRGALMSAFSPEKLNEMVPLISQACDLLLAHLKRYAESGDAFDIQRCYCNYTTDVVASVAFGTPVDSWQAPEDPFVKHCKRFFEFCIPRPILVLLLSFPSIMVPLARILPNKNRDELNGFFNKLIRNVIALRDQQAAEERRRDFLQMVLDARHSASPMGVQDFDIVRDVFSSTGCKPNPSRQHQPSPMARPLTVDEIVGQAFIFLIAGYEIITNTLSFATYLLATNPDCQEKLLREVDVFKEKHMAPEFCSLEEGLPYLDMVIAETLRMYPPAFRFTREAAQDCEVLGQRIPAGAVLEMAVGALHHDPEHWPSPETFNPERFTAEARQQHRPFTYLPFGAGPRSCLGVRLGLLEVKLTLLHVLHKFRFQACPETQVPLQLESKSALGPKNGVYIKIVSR

Platelet [10] = experiment: Induction of 8.2 x 10^-4 M arachidonic acid-induced platelet aggregation in human platelet rich plasma at 10^-4 to 10^-6 M incubated for 1.5 mins at 37.5 degC
Platelet [11] = experiment: Induction of 1.4 x 10^-6 M PGH2-induced platelet aggregation in human platelet rich plasma at 10^-4 to 10^-6 M incubated for 1.5 mins at 37.5 degC
Platelet [12] = experiment: Inhibition of 1.4 x 10^-6 M PGH2-induced platelet aggregation in human platelet rich plasma at 10^-4 M incubated for 1.5 mins at 37.5 degC; assay type: functional; procedure, shortened: as §1
Platelet [13] = experiment: Effect on arachidonic acid metabolism in washed human platelet assessed as TxB2 level at 10^-4 M by GC-MS analysis (reference value: 14 nmol); assay type: functional

SMILES	Activity (Platelet [1]) [nmol]	inhibition (INH) (Platelet [2]) [%]	inhibition (INH) (Platelet [3]) [%]	inhibition (Platelet [4])	IC50 (Platelet [5]) [µM]	induction of platelet aggregation (Platelet [6])	inhibition (INH) (Platelet [7]) [%]	inhibition (Platelet [8])	IC50 (Platelet [9]) [µM]	IC50 (Thromboxane-A synthase) [µM]	induction of platelet aggregation (Platelet [10])	induction (Platelet [11])	inhibition (INH) (Platelet [12]) [%]	Activity (Platelet [13]) [nmol]
CCCCCC(O)CO[C@@H]1[C@@H](CCCCCCC(=O)O)[C@@H]2C[C@@H]1N=N2 (mixture of isomers)	27	100	0	inactive	5.5	inactive	100	Active	31	1	inactive	inactive	100	0
CCCCCC(O)CO[C@@H]1[C@@H](CCCCCCC(=O)O)[C@@H]2C[C@@H]1N(C(=O)OCC)N2C(=O)OCC (mixture of isomers)		0		inactive		inactive	20				inactive	inactive		
CCOC(=O)N1[C@H]2C[C@@H]([C@H](CCCCCCC(=O)O)[C@H]2O)N1C(=O)OCC (racemic)		0		inactive		inactive	21				inactive	inactive		
C=CCO[C@@H]1[C@@H](CCCCCCC(=O)O)[C@@H]2C[C@@H]1N(C(=O)OCC)N2C(=O)OCC (racemic)		0	0	inactive	36	inactive	88				inactive	inactive	100	
C=CCO[C@@H]1[C@@H](CCCCCCC(=O)O)[C@@H]2C[C@@H]1N=N2 (racemic)		0		inactive		inactive	20				inactive	inactive		
